Results reported in ChEMBL document CHEMBL1148054, “Chemical and bioactive constituents from Zanthoxylum simulans” (J Nat Prod, 1994).
The source made the active and inactive calls. The calls are words filed in the database; no cut-off is given here.

Columns and labels:
Assay type in all cases: functional
Platelet [1] = test: Antiplatelet activity against rabbit platelet assessed as inhibition of arachidonic acid-induced platelet aggregation at 100 ug/ml; details: Oryctolagus cuniculus
Platelet [2] = test: Antiplatelet activity against rabbit platelet assessed as inhibition of collagen-induced platelet aggregation at 100 ug/ml; details: Oryctolagus cuniculus
Platelet [3] = test: Antiplatelet activity against rabbit platelet assessed as inhibition of platelet activating factor-induced platelet aggregation at 100 ug/ml; details: Oryctolagus cuniculus
HL-60 [4] = test: Induction of terminal cell differentiation in human HL60 cells assessed as cell viability at 0.1 uM by trypan blue exclusion method; details: read-out: Activity
Summary of the method: (§1)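 HL-60 cells preincubated 18 h at 1.2×10^5 cells/ml, then exposed 4 days to samples in DMSO (final 0.1%). Viability by trypan blue exclusion: viable/(viable+dead)×100. Cell counts also taken after 4 days.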

HL-60 [5] = test: Induction of terminal cell differentiation in human HL60 cells assessed as inhibition of [3H]thymidine incorporation at 0.01 uM after 4 days; set-up: scale not given: the % may be the effect or the level left
Summary of the method: (§2)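 HL-60 cells were kept in RPMI 1640 with 5% heat-inactivated calf serum and penicillin/streptomycin at 37° under 5% CO2. Log-phase cells were diluted to 1.2×10^5 cells/ml and preincubated 18 h. Samples were added in DMSO (final 0.1%; vehicle controls matched) for 4 days. Aliquots then got 0.5 μCi/ml [3H]thymidine for 16 h more, were harvested and scintillation-counted. % incorporation per 10^6 cells = sample DPM / DMSO-control DPM.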

HL-60 [6] = test: Induction of cell differentiation in human HL60 cells assessed as alpha naphthyl esterase activity at 0.0001 uM after 4 days
Summary of the method: (§3)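 HL-60 cells in RPMI 1640 with 5% heat-inactivated calf serum at 37° under 5% CO2. Log-phase cells diluted to 1.2×10^5 cells/ml and preincubated 18 h, then samples added in DMSO (final 0.1%, DMSO controls). Cells scored after 4 days.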

HL-60 [7] = test: Induction of cell differentiation in human HL60 cells assessed as alpha naphthyl esterase activity at 0.01 uM after 4 days; summary of the method: as §3
HL-60 [8] = test: Induction of cell differentiation in human HL60 cells assessed as alpha naphthyl esterase activity at 0.1 uM after 4 days; summary of the method: as §3
HL-60 [9] = test: Induction of terminal cell differentiation in human HL60 cells assessed as naphthol AS-D chloroacetate esterase activity at 0.0001 uM after 4 days
Summary of the method: (§4)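 HL-60 cells were grown in RPMI 1640 with 5% heat-inactivated calf serum at 37°, 5% CO2. They were diluted to 1.2×10^5 cells/ml, preincubated 18 h, then exposed 4 days to DMSO-dissolved samples (final DMSO 0.1%, matched vehicle controls). Specific esterase (naphthol AS-D chloroacetate) was scored cytochemically with a commercial kit as the percentage of differentiated cells.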

HL-60 [10] = test: Induction of terminal cell differentiation in human HL60 cells at 0.001 uM after 4 days by NBT reduction assay
Summary of the method: (§5)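 Log-phase HL-60 cells (RPMI 1640, 5% heat-inactivated calf serum, 37°, 5% CO2) were diluted to 1.2×10^5 cells/ml, preincubated 18 h, then treated 4 days with samples in DMSO (final 0.1%; DMSO controls). 10^6 cells were mixed 1:1 with fresh PBS holding 2 mg/ml NBT and 5 μg/ml TPA, 1 h at 37°. Formazan-positive cells were counted microscopically as % NBT-positive.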

HL-60 [11] = test: Induction of terminal cell differentiation in human HL60 cells assessed as cell viability at 0.001 uM by trypan blue exclusion method; details: read-out: Activity; summary of the method: as §1
HL-60 [12] = test: Induction of terminal cell differentiation in human HL60 cells at 1 uM after 4 days by NBT reduction assay; summary of the method: as §5
HL-60 [13] = test: Induction of terminal cell differentiation in human HL60 cells assessed as cell viability at 1 uM by trypan blue exclusion method; details: read-out: Activity; summary of the method: as §1
HL-60 [14] = test: Induction of terminal cell differentiation in human HL60 cells assessed as inhibition of [3H]thymidine incorporation at 0.0001 uM after 4 days; set-up: scale not given: the % may be the effect or the level left
Summary of the method: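 After 4-day sample treatment, 100 μl of HL-60 cells pulsed with 0.5 μCi/ml [3H]thymidine (65 Ci/mmol) for 16 h. Cells harvested and counted by liquid scintillation. Incorporation per 10^6 cells given as sample DPM divided by DMSO-control DPM.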

HL-60 [15] = test: Induction of terminal cell differentiation in human HL60 cells at 0.0001 uM after 4 days by NBT reduction assay; summary of the method: as §5
HL-60 [16] = test: Induction of terminal cell differentiation in human HL60 cells assessed as naphthol AS-D chloroacetate esterase activity at 0.001 uM after 4 days; summary of the method: as §4
HL-60 [17] = test: Induction of terminal cell differentiation in human HL60 cells at 0.01 uM after 4 days by NBT reduction assay; summary of the method: as §5
HL-60 [18] = test: Induction of terminal cell differentiation in human HL60 cells assessed as cell viability at 0.01 uM by trypan blue exclusion method; details: read-out: Activity; summary of the method: as §1
HL-60 [19] = test: Induction of terminal cell differentiation in human HL60 cells assessed as cell viability at 0.0001 uM by trypan blue exclusion method; details: read-out: Activity; summary of the method: as §1
HL-60 [20] = test: Induction of terminal cell differentiation in human HL60 cells assessed as inhibition of [3H]thymidine incorporation at 1 uM after 4 days; set-up: scale not given: the % may be the effect or the level left; summary of the method: as §2
HL-60 [21] = test: Induction of cell differentiation in human HL60 cells assessed as alpha naphthyl esterase activity at 0.001 uM after 4 days; summary of the method: as §3
HL-60 [22] = test: Induction of terminal cell differentiation in human HL60 cells assessed as naphthol AS-D chloroacetate esterase activity at 0.01 uM after 4 days; summary of the method: as §4
HL-60 [23] = test: Induction of cell differentiation in human HL60 cells assessed as alpha naphthyl esterase activity at 1 uM after 4 days; summary of the method: as §3
HL-60 [24] = test: Induction of terminal cell differentiation in human HL60 cells assessed as naphthol AS-D chloroacetate esterase activity at 1 uM after 4 days; summary of the method: as §4
HL-60 [25] = test: Induction of terminal cell differentiation in human HL60 cells assessed as inhibition of [3H]thymidine incorporation at 0.001 uM after 4 days; set-up: scale not given: the % may be the effect or the level left; summary of the method: as §2
HL-60 [26] = test: Induction of terminal cell differentiation in human HL60 cells at 0.1 uM after 4 days by NBT reduction assay; summary of the method: as §5
HL-60 [27] = test: Induction of terminal cell differentiation in human HL60 cells assessed as inhibition of [3H]thymidine incorporation at 0.1 uM after 4 days; set-up: scale not given: the % may be the effect or the level left; summary of the method: as §2
HL-60 [28] = test: Induction of terminal cell differentiation in human HL60 cells assessed as naphthol AS-D chloroacetate esterase activity at 0.1 uM after 4 days; summary of the method: as §4

Structure (SMILES): Oc1cnc2c(ccc3cc4c(cc32)OCO4)c1
- Activity (Platelet [1]): inactive
- Activity (Platelet [2]): inactive
- Activity (Platelet [3]): inactive

Structure (SMILES): C=C1/C(=C\C=C2/CCC[C@]3(C)[C@@H]([C@H](C)CCCC(C)(C)O)CC[C@@H]23)C[C@@H](O)C[C@@H]1O [CALCITRIOL]
- viability at 0.1 µM (HL-60 [4]): 95%
- Activity (HL-60 [5]): 58.3%
- Activity (HL-60 [6]): 2.5%
- Activity (HL-60 [7]): 68%
- Activity (HL-60 [8]): 90.1%
- Activity (HL-60 [9]): 5%
- Activity (HL-60 [10]): 28.5%
- viability at 0.001 µM (HL-60 [11]): 99%
- Activity (HL-60 [12]): 90.5%
- viability at 1 µM (HL-60 [13]): 92%
- Activity (HL-60 [14]): 6%
- Activity (HL-60 [15]): 8.8%
- Activity (HL-60 [16]): 4.6%
- Activity (HL-60 [17]): 73.3%
- viability at 0.01 µM (HL-60 [18]): 97%
- viability at 0.0001 µM (HL-60 [19]): 98%
- Activity (HL-60 [20]): 95.3%
- Activity (HL-60 [21]): 14%
- Activity (HL-60 [22]): 4%
- Activity (HL-60 [23]): 95.3%
- Activity (HL-60 [24]): 2%
- Activity (HL-60 [25]): 32.3%
- Activity (HL-60 [26]): 80%
- Activity (HL-60 [27]): 92%
- Activity (HL-60 [28]): 2%
